Experimental data from ChEMBL document CHEMBL4480372, “Design, synthesis, and in vitro and in vivo characterization of 1-{4-[4-(substituted)piperazin-1-yl]butyl}guanidines and their piperidine analogues as histamine H3 receptor antagonists” (Medchemcomm, 2019).
Blank lines part the entries; values can stand above or below the compound they belong to. Calls of active or inactive are those of the source. No cut-off for these calls is given here.

Assays:
Histamine H1 receptor [1] = biological target: T1, Histamine H1 receptor (Cavia porcellus, UniProt P31389); test: (§1) Antagonist activity at histamine H1 receptor in guinea pig ileum preincubated for 10 mins followed by histamine addition during 30 mins equilibration period with washing every 10 mins; type: tissue-based; conditions: read-out: pA2 (converted)
Histamine H3 receptor [2] = biological target: T2, Histamine H3 receptor (Cavia porcellus, UniProt Q9JI35); test: Antagonist activity at histamine H3 receptor in guinea pig jejunum assessed as effect on […] inhibition of electrically evoked contraction treated 20 mins after […]; type: tissue-based; conditions: read-out: pA2 (converted)
Outline: (§2)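 Guinea pig jejunum segments (2 cm) were electrically stimulated between platinum electrodes in Krebs buffer gassed with 95% O2/5% CO2 at 37 °C, with isotonic recording under 1.0 g tension. […] After 20 min, cumulative half-log (R)-α-methylhistamine concentration-response curves were recorded until the response stopped changing.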

Rattus norvegicus [3] = test: Reduction in food consumption in Lewis rat at 3 mg/kg, sc administered daily for 5 days relative to control
[4] = biological target: Histamine H1 receptor (Cavia porcellus) (UniProt P31389); test: as §1; type: tissue-based
Histamine H1 receptor [5] = biological target: T1, Histamine H1 receptor; test: Antagonist activity at histamine H1 receptor in guinea pig ileum preincubated for 10 mins followed by histamine addition during 30 mins equilibration period with washing every 10 mins; conditions: read-out: pA2 (converted)
Rattus norvegicus [6] = test: Effect on cerebral MAO activity in rat at 3 mg/kg, sc administered for 5 consecutive days measured at 24 hrs post last dose by radioisotopic assay; type: functional, organism-based
Outline: (§3)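 Cortex from rats given 3 mg kg⁻¹ per day s.c. for 5 days (n = 8) was taken 24 h after the last dose and homogenized in water. HNMT, MAO-A and MAO-B were measured radioisotopically. MAO-A used 5-[2-14C]hydroxytryptamine as substrate; MAO-B used β-[ethyl-1-¹⁴C]phenylethylamine. Clorgyline and deprenyl (final 10^-9 M) were used as inhibitors. Protein was measured by the Lowry method.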

Histamine H4 receptor = Histamine H4 receptor (Homo sapiens, UniProt Q9H3N8); test: Displacement of [3H]histamine from human recombinant histamine H4 receptor expressed in CHO cell membranes after 1 hrs by liquid scintillation counting analysis
Rattus norvegicus [7] = test: Effect on cerebral HNMT activity in rat at 3 mg/kg, sc administered for 5 consecutive days measured at 24 hrs post last dose by radioisotopic assay; type: functional, organism-based; outline: as §3
Homo sapiens = species on record: Homo sapiens; test: Selectivity ratio of Ki for recombinant human histamine H4 receptor expressed in CHO cell membranes to Ki for recombinant human histamine H3 receptor expressed in HEK293 cells; type: cell-based
[8] = biological target: Histamine H3 receptor (Rattus norvegicus) (UniProt Q9QYN8); test: Antagonist activity at rat histamine H3 receptor assessed as reduction in noradrenaline level in rat cortex at 3 mg/kg, sc administered for 5 consecutive days measured at 24 hrs post last dose by RIA or ELISA method; type: organism-based
Outline: (§4)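 Male rats aged 9-10 weeks (Wistar or Lewis, n = 8) received 3 mg kg⁻¹ per day s.c. for 5 days. Saline-dosed and ciproxifan-dosed groups were included. Rats were killed 24 h after the last injection. The cerebral cortex was dissected, frozen in liquid nitrogen, stored at -80 °C and homogenized in 3 volumes of water. Dopamine, noradrenaline and serotonin were measured by RIA; histamine by ELISA.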

Histamine H3 receptor [9] = biological target: Histamine H3 receptor (Homo sapiens, UniProt Q9Y5N1); test: Displacement of [3H]-Nalpha-Methylhistamine from recombinant human histamine H3 receptor expressed in HEK293 cells after 1 hr by liquid scintillation counting analysis; type: cell-based
Histamine H3 receptor [10] = biological target: Histamine H3 receptor (Rattus norvegicus, UniProt Q9QYN8); test: Displacement of [3H]-Nalpha-Methylhistamine from rat histamine H3 receptor expressed in HEK293T cell membranes after 120 mins by liquid scintillation counting analysis
[11] = biological target: Histamine H3 receptor (Rattus norvegicus) (UniProt Q9QYN8); test: Antagonist activity at rat histamine H3 receptor assessed as reduction in histamine level in rat cortex at 3 mg/kg, sc administered for 5 consecutive days measured at 24 hrs post last dose by RIA or ELISA method; type: organism-based; outline: as §4
[12] = biological target: Histamine H3 receptor (Rattus norvegicus) (UniProt Q9QYN8); test: Antagonist activity at rat histamine H3 receptor assessed as reduction in serotonin level in rat cortex at 3 mg/kg, sc administered for 5 consecutive days measured at 24 hrs post last dose by RIA or ELISA method; type: organism-based; outline: as §4
[13] = biological target: Histamine H3 receptor (Rattus norvegicus) (UniProt Q9QYN8); test: Antagonist activity at rat histamine H3 receptor assessed as reduction in dopamine level in rat cortex at 3 mg/kg, sc administered for 5 consecutive days measured at 24 hrs post last dose by RIA or ELISA method; type: organism-based; outline: as §4
Histamine H3 receptor [14] = biological target: T2, Histamine H3 receptor; test: Antagonist activity at histamine H3 receptor in guinea pig jejunum assessed as effect on […] inhibition of electrically evoked contraction treated 20 mins after […] and measured after 1 hr equilibration followed by compound wash out every 10 mins; type: tissue-based; conditions: read-out: pA2 (converted); outline: as §2
Rattus norvegicus [15] = test: Reduction in pellet consumption in Wistar rat at 3 mg/kg, sc administered daily for 5 days relative to control; type: functional; set-up: scale not given: the % may be the effect or the level left
Outline: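 Male rats aged 9-10 weeks were housed singly in metabolic cages with free access to feed and water. Wistar rats were used for one compound and Lewis rats for the others. After 1 day of adaptation, baseline intake was averaged over 3 days. Dosing was 3 mg kg⁻¹ per day s.c. for 5 days (n = 8), with saline controls (0.2 ml per day). Intake was recorded each morning as g feed per 100 g body mass.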

Sequence of Histamine H3 receptor (Homo sapiens, UniProt Q9Y5N1) (Q9Y5N1 whole entry): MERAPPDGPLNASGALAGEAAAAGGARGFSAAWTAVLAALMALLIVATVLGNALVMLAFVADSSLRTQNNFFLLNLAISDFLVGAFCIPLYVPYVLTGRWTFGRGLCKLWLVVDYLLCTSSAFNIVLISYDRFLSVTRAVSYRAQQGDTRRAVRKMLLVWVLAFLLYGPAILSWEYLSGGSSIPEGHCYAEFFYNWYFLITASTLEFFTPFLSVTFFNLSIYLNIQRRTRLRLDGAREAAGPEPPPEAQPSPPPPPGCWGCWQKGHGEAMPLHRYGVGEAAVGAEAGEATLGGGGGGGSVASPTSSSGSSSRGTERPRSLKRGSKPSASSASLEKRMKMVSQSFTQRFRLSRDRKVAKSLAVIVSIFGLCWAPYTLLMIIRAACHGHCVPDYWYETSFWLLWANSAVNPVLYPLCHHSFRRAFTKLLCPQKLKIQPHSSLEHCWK
T1 sequence (P31389 whole entry): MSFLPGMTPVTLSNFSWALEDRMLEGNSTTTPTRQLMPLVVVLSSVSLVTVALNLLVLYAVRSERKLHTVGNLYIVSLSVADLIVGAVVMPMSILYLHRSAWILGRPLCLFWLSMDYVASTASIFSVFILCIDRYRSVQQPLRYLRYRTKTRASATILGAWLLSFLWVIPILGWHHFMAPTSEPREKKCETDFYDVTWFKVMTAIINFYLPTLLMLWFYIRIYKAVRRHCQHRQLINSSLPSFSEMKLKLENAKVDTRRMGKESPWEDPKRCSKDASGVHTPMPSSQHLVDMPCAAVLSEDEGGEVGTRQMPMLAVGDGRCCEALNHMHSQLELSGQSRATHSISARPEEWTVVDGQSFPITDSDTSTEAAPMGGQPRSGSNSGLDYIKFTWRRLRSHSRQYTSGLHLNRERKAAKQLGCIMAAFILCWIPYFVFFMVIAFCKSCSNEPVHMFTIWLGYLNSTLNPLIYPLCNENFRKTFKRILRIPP
T2 sequence (Q9JI35 whole entry): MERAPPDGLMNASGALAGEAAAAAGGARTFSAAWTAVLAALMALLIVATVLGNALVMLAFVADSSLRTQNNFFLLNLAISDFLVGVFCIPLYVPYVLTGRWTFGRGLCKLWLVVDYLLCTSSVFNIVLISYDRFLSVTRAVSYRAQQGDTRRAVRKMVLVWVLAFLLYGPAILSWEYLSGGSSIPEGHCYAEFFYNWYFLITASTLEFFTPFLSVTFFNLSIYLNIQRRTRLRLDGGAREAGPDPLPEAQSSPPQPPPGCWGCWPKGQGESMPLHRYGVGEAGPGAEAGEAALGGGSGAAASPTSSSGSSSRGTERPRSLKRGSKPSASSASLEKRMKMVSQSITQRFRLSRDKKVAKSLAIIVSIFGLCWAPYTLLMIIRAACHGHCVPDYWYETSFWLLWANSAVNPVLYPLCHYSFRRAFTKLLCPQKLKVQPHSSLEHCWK
Sequence of Histamine H3 receptor (Rattus norvegicus, UniProt Q9QYN8) (Q9QYN8 whole entry): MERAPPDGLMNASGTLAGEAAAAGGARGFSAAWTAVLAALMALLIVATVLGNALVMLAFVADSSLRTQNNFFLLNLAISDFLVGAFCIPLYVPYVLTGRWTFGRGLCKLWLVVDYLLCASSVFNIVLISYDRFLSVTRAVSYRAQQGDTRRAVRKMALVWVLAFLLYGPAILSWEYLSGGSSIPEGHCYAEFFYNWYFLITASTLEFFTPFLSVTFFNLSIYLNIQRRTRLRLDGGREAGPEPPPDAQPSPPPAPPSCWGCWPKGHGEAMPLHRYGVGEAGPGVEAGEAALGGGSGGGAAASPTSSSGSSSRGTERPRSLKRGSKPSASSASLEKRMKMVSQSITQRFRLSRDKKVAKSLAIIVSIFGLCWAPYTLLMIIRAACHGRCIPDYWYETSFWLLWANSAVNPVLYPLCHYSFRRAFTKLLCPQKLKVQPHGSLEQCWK
Sequence of Histamine H3 receptor (Rattus norvegicus) (Q9QYN8 whole entry): as above
Sequence of Histamine H1 receptor (Cavia porcellus) (P31389 whole entry): as the sequence (P31389 whole entry) above

Kb (Histamine H1 receptor [1]): 107 nM | Kb (Histamine H3 receptor [2]): 50.1 nM
SMILES: N#C/N=C(\N)N(CCCCN1CCN(CCCCCCCOc2ccccc2)CC1)Cc1ccccc1

Kb (Histamine H1 receptor [1]): 158 nM | Kb (Histamine H3 receptor [2]): 1660 nM
SMILES: N=C(N)N(CCCCCCCOc1ccccc1)Cc1ccccc1

Kb (Histamine H1 receptor [5]): 240 nM | Ki (Histamine H4 receptor): 1070 nM | Activity [8]: inactive | Ki (Histamine H3 receptor [9]): 275 nM | Ki (Histamine H3 receptor [10]): 25.1 nM | Activity [11]: inactive | Activity [12]: Active | Kb (Histamine H3 receptor [14]): 15.8 nM | Activity [13]: Active
SMILES: N=C(N)N(CCCCN1CCN(CCCCCCCOc2ccccc2)CC1)Cc1ccc(Cl)cc1
Activity (Rattus norvegicus [3]): 13.5% | Activity (Rattus norvegicus [6]): inactive | Activity (Rattus norvegicus [7]): inactive | Ratio Ki (Homo sapiens): 3.9

Kb (Histamine H1 receptor [5]): 347 nM
SMILES: N=C(N)N(CCCCN1CCN(CCCCCCCOc2ccccc2)CC1)Cc1ccc(C(F)(F)F)cc1

Kb (Histamine H1 receptor [1]): 126 nM | Kb (Histamine H3 receptor [2]): 4.47 nM
SMILES: N=C(N)N(CCCCC1CCN(CCCCCCCOc2ccccc2)CC1)Cc1ccc(C(F)(F)F)cc1

Kb (Histamine H1 receptor [5]): 224 nM | Ki (Histamine H4 receptor): 1200 nM | Activity [8]: inactive | Ki (Histamine H3 receptor [9]): 145 nM | Ki (Histamine H3 receptor [10]): 15.8 nM | Activity [11]: inactive | Activity [12]: Active | Kb (Histamine H3 receptor [14]): 3.72 nM | Activity [13]: Active
SMILES: N=C(N)N(CCCCN1CCN(CCCCCCCOc2ccccc2)CC1)Cc1ccc([N+](=O)[O-])cc1
Activity (Rattus norvegicus [6]): inactive | Activity (Rattus norvegicus [7]): inactive | Ratio Ki (Homo sapiens): 8.3 | Activity (Rattus norvegicus [15]): 10%

The remaining lines, values behind:

SMILES: N=C(NCCCCN1CCN(CCCCCCCOc2ccccc2)CC1)NCc1ccccc1
Kb (Histamine H1 receptor [1]): 79.4 nM | Kb (Histamine H3 receptor [2]): 7.94 nM

SMILES: N=C(N)N(CCCCN1CCN(CCCCN(Cc2ccc(C(F)(F)F)cc2)C(=N)N)CC1)Cc1ccc(C(F)(F)F)cc1
Kb (Histamine H1 receptor [1]): 60.3 nM | Kb (Histamine H3 receptor [2]): 10.2 nM

SMILES: O=C(c1ccc(OCCCc2c[nH]cn2)cc1)C1CC1
Activity (Rattus norvegicus [3]): Active

SMILES: N=C(N)N(CCCCN1CCC(CCCCCCCOc2ccccc2)CC1)Cc1ccc(C(F)(F)F)cc1
Kb (Histamine H1 receptor [1]): 64.6 nM | Kb (Histamine H3 receptor [2]): 12.6 nM

SMILES: c1ccc(OCCCCCCCN2CCN(CCCCCCCOc3ccccc3)CC2)cc1
pA2 [4]: inactive | Kb (Histamine H3 receptor [2]): 1660 nM

SMILES: N=C(N)N(CCCCN1CCN(CCCCCCCOc2ccccc2)CC1)Cc1ccccc1
Activity (Rattus norvegicus [3]): Active | Kb (Histamine H1 receptor [5]): 200 nM | Activity (Rattus norvegicus [6]): inactive | Ki (Histamine H4 receptor): 3240 nM | Activity (Rattus norvegicus [7]): inactive | Ratio Ki (Homo sapiens): 20.9 | Activity [8]: inactive | Ki (Histamine H3 receptor [9]): 158 nM | Ki (Histamine H3 receptor [10]): 12.6 nM | Activity [11]: inactive | Activity [12]: Active | Activity [13]: Active

SMILES: S=C(NC1CCCCC1)N1CCC(c2cnc[nH]2)CC1 [THIOPERAMIDE]
Kb (Histamine H3 receptor [2]): 1.05 nM

SMILES: N=C(NCCCCN1CCN(CCCCCCCOc2ccccc2)CC1)NCc1ccc(C(F)(F)F)cc1
Kb (Histamine H1 receptor [1]): 66.1 nM | Kb (Histamine H3 receptor [2]): 10.7 nM
